Reference: ChEMBL document CHEMBL4390681, “Novel allosteric covalent inhibitors of bifunctional Cryptosporidium hominis TS-DHFR from parasitic protozoa identified by virtual screening” (Bioorg Med Chem Lett, 2019)
Calls of active or inactive are those of the source. No cut-off for these calls is given here.

T1: Bifunctional dihydrofolate reductase-thymidylate synthase (Cryptosporidium hominis) (UniProt A0A0S4TER9)
T1 sequence (whole entry): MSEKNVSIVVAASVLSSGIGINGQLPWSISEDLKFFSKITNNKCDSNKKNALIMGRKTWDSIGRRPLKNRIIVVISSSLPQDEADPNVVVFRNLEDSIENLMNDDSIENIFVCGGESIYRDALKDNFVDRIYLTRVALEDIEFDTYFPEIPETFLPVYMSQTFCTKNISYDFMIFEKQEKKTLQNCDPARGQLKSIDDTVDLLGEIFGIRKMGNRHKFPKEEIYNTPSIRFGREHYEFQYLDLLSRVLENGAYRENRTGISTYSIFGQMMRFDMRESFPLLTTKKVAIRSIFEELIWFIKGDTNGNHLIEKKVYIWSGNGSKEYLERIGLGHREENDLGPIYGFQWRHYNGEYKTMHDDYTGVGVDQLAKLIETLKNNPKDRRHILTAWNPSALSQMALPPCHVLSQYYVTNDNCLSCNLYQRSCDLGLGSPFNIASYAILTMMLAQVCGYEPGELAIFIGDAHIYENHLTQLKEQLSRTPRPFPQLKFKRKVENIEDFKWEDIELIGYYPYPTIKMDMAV

T2: Bifunctional dihydrofolate reductase-thymidylate synthase (Cryptosporidium hominis), A0A0S4TER9 [C44S]
T2 sequence (whole entry): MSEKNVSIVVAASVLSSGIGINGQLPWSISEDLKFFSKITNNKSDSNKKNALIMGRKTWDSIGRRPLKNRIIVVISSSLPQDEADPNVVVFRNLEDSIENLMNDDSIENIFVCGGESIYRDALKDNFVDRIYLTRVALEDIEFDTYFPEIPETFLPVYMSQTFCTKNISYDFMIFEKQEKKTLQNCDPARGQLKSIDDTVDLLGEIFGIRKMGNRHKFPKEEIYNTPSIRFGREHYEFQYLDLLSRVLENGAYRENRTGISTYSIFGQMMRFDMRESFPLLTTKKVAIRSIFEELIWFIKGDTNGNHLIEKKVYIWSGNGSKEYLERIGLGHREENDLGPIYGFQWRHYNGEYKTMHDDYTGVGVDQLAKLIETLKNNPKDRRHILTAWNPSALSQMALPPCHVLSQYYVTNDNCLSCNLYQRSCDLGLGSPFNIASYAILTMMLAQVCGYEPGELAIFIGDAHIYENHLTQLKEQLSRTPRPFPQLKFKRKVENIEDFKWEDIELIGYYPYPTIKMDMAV

T3: Dihydrofolate reductase (Homo sapiens) (UniProt P00374)
T3 sequence (whole entry): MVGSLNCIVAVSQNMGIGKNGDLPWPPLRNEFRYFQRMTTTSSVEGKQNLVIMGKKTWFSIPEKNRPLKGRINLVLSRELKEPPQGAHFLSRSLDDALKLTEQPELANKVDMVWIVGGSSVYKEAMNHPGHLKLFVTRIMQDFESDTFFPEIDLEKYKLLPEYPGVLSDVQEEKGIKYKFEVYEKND


Experiments:
[1] = target: T1, Bifunctional dihydrofolate reductase-thymidylate synthase (Cryptosporidium hominis); assay: (§1) Inhibition of recombinant Cryptosporidium hominis TS-DHFR expressed in Escherichia coli PA414 assessed as reduction in DHFR steady state activity at 500 uM using [3',5',7,9-3H]-H2folate as substrate preincubated for 10 mins before NADPH addition for 5 mins followed by substrate addition and measured after 5 mins by NADPH based radiometric chemical quench assay relative to control
How it was run: (§2)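 Radiometric DHFR steady-state activity assay on recombinant ChTS-DHFR. Compound was incubated with the enzyme for 10 min before the reaction was started. Single-point screen was at 500 µM, and dose-dependence was also assessed. Activity is expressed as percent of control.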

[2] = target: T1, Bifunctional dihydrofolate reductase-thymidylate synthase (Cryptosporidium hominis); assay: Inhibition of recombinant Cryptosporidium hominis TS-DHFR expressed in Escherichia coli PA414 assessed as decrease in TS activity
[3] = Solubility of the compound at >500 uM; assay type: physicochemical
[4] = target: T1, Bifunctional dihydrofolate reductase-thymidylate synthase (Cryptosporidium hominis); assay: (§3) Mixed noncompetitive inhibition of recombinant Cryptosporidium hominis TS-DHFR expressed in Escherichia coli PA414 assessed as Kobs at 100 uM […] preincubated for 10 mins before NADPH addition for 5 mins followed by substrate addition and measured after 5 mins by Lineweaver-Burk plot analysis (reference value: 1.98 +/- 0.09 /s)
[5] = target: T1, Bifunctional dihydrofolate reductase-thymidylate synthase (Cryptosporidium hominis); assay: as §3, with “250” for “100”
[6] = target: T1, Bifunctional dihydrofolate reductase-thymidylate synthase (Cryptosporidium hominis); assay: as §1, with “activity” for “activity at 500 uM”; how it was run: as §2
[7] = target: T1, Bifunctional dihydrofolate reductase-thymidylate synthase (Cryptosporidium hominis); assay: as §1, with “1 hr to 72 hrs” for “10 mins”; details: TDE = time-dependent effect
How it was run: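 Compound at 500 µM was incubated with ChTS-DHFR for 1 h, 16 h, 48 h or 72 h before the radiometric DHFR reaction was initiated, to follow time-dependent inhibition. The standard assay uses a 10 min incubation.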

[8] = test system: T2, Bifunctional dihydrofolate reductase-thymidylate synthase (Cryptosporidium hominis), A0A0S4TER9 [C44S]; assay: as §1, with “TS-DHFR Cys44Ser mutant” for “TS-DHFR”, “16 hrs” for “10 mins”
How it was run: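 Wild-type and Cys44Ser mutant ChTS-DHFR, each incubated 16 h with compound before the radiometric DHFR reaction was started. Read-out was percent DHFR activity.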

[9] = target: T3, Dihydrofolate reductase (Homo sapiens); assay: Inhibition of human DHFR assessed as decrease in DHFR steady state activity at 500 uM using [3',5',7,9-3H]-H2folate as substrate preincubated for 16 hrs before NADPH addition incubated for 5 mins followed by substrate addition and measured after 5 mins by NADPH based radiometric chemical quench assay relative to control
How it was run: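 Radiometric DHFR steady-state assay with human DHFR. Compound and enzyme were incubated for 16 h before the reaction was started. Percent inhibition was read relative to control.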

Cryptosporidium hominis = assay: Ratio of inhibition of recombinant Cryptosporidium hominis TS-DHFR Cys44Ser mutant expressed in Escherichia coli PA414 to inhibition of recombinant Cryptosporidium hominis TS-DHFR expressed in Escherichia coli PA414
[10] = compound: Cc1cc(Br)ccc1NC(=S)Nc1cccc(NC(=O)c2ccccc2O)c1; assay: (§4) Mixed noncompetitive inhibition of recombinant Cryptosporidium hominis TS-DHFR expressed in Escherichia coli PA414 assessed as substrate Kcat at 100 uM using varying levels of [3',5',7,9-3H]-H2folate as substrate preincubated for 10 mins before NADPH addition for 5 mins followed by substrate addition and measured after 5 mins by Lineweaver-Burk plot analysis (reference value: 2.17 +/- 0.04 /s)
[11] = compound: Cc1cc(Br)ccc1NC(=S)Nc1cccc(NC(=O)c2ccccc2O)c1; assay: as §4, with “250” for “100”
[12] = compound: Cc1cc(Br)ccc1NC(=S)Nc1cccc(NC(=O)c2ccccc2O)c1; assay: as §4, with “Km” for “Kcat”, “1.2” for “2.17”, “0.2 uM)” for “0.04 /s)”
[13] = compound: Cc1cc(Br)ccc1NC(=S)Nc1cccc(NC(=O)c2ccccc2O)c1; assay: as §4, with “Km” for “Kcat”, “250” for “100”, “1.2” for “2.17”, “0.2 uM)” for “0.04 /s)”

Molecule | inhibition [1] | also measured
Cc1cc(Br)ccc1NC(=S)Nc1cccc(NC(=O)c2ccccc2O)c1 | 52.2% | inhibition [2]: inactive; solubility [3]: Insoluble; K [4]: 1.6 s⁻¹; K [5]: 1.33 s⁻¹; inhibition [6]: Dose-dependent effect
O=C(Nc1ccc(F)c(Cl)c1)c1cc(Br)ccc1O | 61% | solubility [3]: Insoluble; inhibition [6]: Dose-dependent effect
O=C(NNC(=O)c1ccccc1CO)c1ccc(Cl)c(Cl)c1 | 21.2% | –
O=C(NCc1cccs1)c1ccc2nccnc2c1 | 2% | –
O=C(Nc1cccc(S)c1)c1cc(Br)ccc1O | – | inhibition ([1]; TDE = time-dependent effect): Tde; inhibition [7]: Tde; inhibition [8]: inactive; inhibition [9]: 95%
CCOC(=O)C(=CNNC(=O)[C@@H]1[C@@H](C(=O)O)[C@H]2C=C[C@@H]1C2)C(=O)OCC | -4.4% | –
O=C(Nc1ccc(Cl)cc1)c1cc(Br)ccc1O | 11.1% | –
COc1cc(C(F)(F)F)c(C(N)=O)cn1 | 0.29% | –
NCc1ccc(NC(=O)c2ccccc2O)cc1 | 1.1% | –
O=C(O)C[C@@H]1SC(c2ccc3c(c2)OCO3)=NC1=O | -0.67% | –
O=C(Nc1cc(Cl)cc(Cl)c1)c1cc(Br)ccc1O | 49% | solubility [3]: Insoluble; inhibition [6]: Dose-dependent effect
O=C1NC(=S)NC(=O)C1=Cc1c[nH]c2ccccc12 | -1.6% | –
COc1ccc(Br)c(OC)c1C(=O)NC(=O)Nc1cc(Cl)cc(Cl)c1 | 7.9% | –
O=C(Nc1ccc(Cl)cc1)c1cc(I)ccc1O | 47% | solubility [3]: Insoluble; inhibition [6]: Dose-dependent effect
Cc1cc2c(cc1C)N[C@H](C)CC(=O)N2 | -3.8% | –
Nc1cccc(NC(=O)c2ccccc2O)c1 | -1.3% | –
O=c1ccn([C@H]2C[C@H](O)[C@@H](CO)O2)c(=O)[nH]1 | -5.3% | –

Molecule | inhibition [1] | also measured
O=C(Nc1cccc(Cl)c1)c1cc(Cl)ccc1O | 54% | solubility [3]: Insoluble; inhibition [6]: Dose-dependent effect
Cc1ccc(C(=O)Nc2cc(Cl)cc(Cl)c2)c(O)c1 | 61% | solubility [3]: Insoluble; inhibition [6]: Dose-dependent effect; inhibition [8]: inactive
O=C(Nc1cc(C(F)(F)F)cc(C(F)(F)F)c1)c1cc(Br)ccc1O | 24.4% | –
O=C(Nc1ccc(Br)cc1)c1ccccc1O | 8.8% | –
Nc1cc(NC(=O)c2ccccc2O)ccc1Cl | -1.3% | –
O=C(Nc1ccc(F)cc1)c1cc(Br)ccc1O | 20% | –
O=C(Nc1cc(Cl)cc(Cl)c1)c1ccccc1O | 9.8% | –
CNC(=O)c1ccc(NC(=O)c2ccccc2O)cc1 | 14.7% | –
Oc1nc2ccccc2nc1O | -2.6% | –
CCOC(=O)C1=C(C)NC(C)=C(C(=O)OCC)C1c1ccc2c(c1)OCO2 | -7.9% | –
O=C(Nc1ccccc1O)c1ccc(Br)cc1O | -0.176% | –
CC(=O)C[C@@]1(O)C(=O)Nc2ccc(F)cc21 | -6% | –
O=C(O)c1nccnc1-c1nc(=O)c2ccccc2[nH]1 | -4.4% | –
NC(=S)Cc1c(Cl)sc2ccc(Cl)cc12 | 32.6% | –
Cc1ccc(C(=O)Nc2cccc(S)c2)c(O)c1 | – | inhibition [7]: Tde; inhibition [8]: 38%; Ratio (Cryptosporidium hominis): 2; inhibition [9]: inactive
Bifunctional dihydrofolate reductase-thymidylate synthase (Cryptosporidium hominis), A0A0S4TER9 (protein) MSEKNVSIVVAASVLSSGIGINGQLPWSISEDLKFFSKITNNKCDSNKKNALIMGRKTWDSIGRRPLKNRIIVVISSSLPQDEADPNVVVFRNLEDSIENLMNDDSIENIFVCGGESIYRDALKDNFVDRIYLTRVALEDIEFDTYFPEIPETFLPVYMSQTFCTKNISYDFMIFEKQEKKTLQNCDPARGQLKSIDDTVDLLGEIFGIRKMGNRHKFPKEEIYNTPSIRFGREHYEFQYLDLLSRVLENGAYRENRTGISTYSIFGQMMRFDMRESFPLLTTKKVAIRSIFEELIWFIKGDTNGNHLIEKKVYIWSGNGSKEYLERIGLGHREENDLGPIYGFQWRHYNGEYKTMHDDYTGVGVDQLAKLIETLKNNPKDRRHILTAWNPSALSQMALPPCHVLSQYYVTNDNCLSCNLYQRSCDLGLGSPFNIASYAILTMMLAQVCGYEPGELAIFIGDAHIYENHLTQLKEQLSRTPRPFPQLKFKRKVENIEDFKWEDIELIGYYPYPTIKMDMAV | – | kcat [10]: 1.9 s⁻¹; kcat [11]: 1.2 s⁻¹; Km [12]: 1.3 µM; Km [13]: 1.4 µM
